Measurements from different studies.
Lines come from different studies, so protocols differ.
Target: Homeodomain-interacting protein kinase 2 (HIPK2, Homo sapiens, UniProt Q9H2X6)

| Compound | observed | action | technique | tested at | measurement | result |
| --- | --- | --- | --- | --- | --- | --- |
| N#Cc1ccc(Nc2ccc3[nH]c(=O)[nH]c3c2)c(Cl)c1 | cell-free assay |  | competition with immobilised ligand | 1 µM | remaining binding | 100% |
| COc1cc(-c2cc(-c3ccc(N4CCNCC4)cc3)cnc2C)cc(OC)c1OC | enzyme activity | inhibitor |  | 0.1 µM | inhibition | 1% |
| Cc1ccc(NC(=O)c2ccc(C)c(C(F)(F)F)c2)cc1C#Cc1nn(C2CCC(O)CC2)c2ncnc(N)c12 (stereo not drawn) | cell-free assay |  |  | 10 µM | remaining signal | 99% |
| CCCS(=O)(=O)Nc1ccc(F)c(C(=O)c2c[nH]c3ncc(-c4ccc(Cl)cc4)cc23)c1F | enzyme activity | inhibitor |  | 1 µM | inhibition | < 10% |
| COc1cc2nccc(Oc3ccc(NC(=O)c4c5n(n(-c6ccc(F)cc6)c4=O)CCCC5)cc3)c2cc1OC | enzyme activity | inhibitor |  | 0.1 µM | inhibition | 10% |
| CCCCN(CCCC)C(=O)CN1C[C@H](c2cc(OC)c3c(c2)OCO3)[C@@H](C(=O)O)[C@@H]1CC(C)(C)CCC | cell-free assay |  | competition with immobilised ligand | 1 µM | remaining binding | 82.3% |
| Cc1ccc(Nc2nccc(N(C)c3ccc4c(C)n(C)nc4c3)n2)cc1S(N)(=O)=O | enzyme activity | inhibitor |  | 0.3 µM | inhibition | 7% |
| Cc1c(NC(=O)c2cc(C(N)=O)nc3cc(F)ccc23)c(C(F)(F)F)nn1Cc1ccc(C#N)cc1 | cell-free assay |  | competition with immobilised ligand | 1 µM | remaining binding | 83% |
| COc1cccc(Nc2nc3cc(C(=O)O)ccc3c3cnccc23)c1 | enzyme activity | inhibitor | radiometric | 1 µM | remaining activity | 2% |
| CN([C@@H]1CCc2c(CC(=O)O)c3ccccc3n2C1)S(=O)(=O)c1ccc(F)cc1 | cell-free assay |  | competition with immobilised ligand | 1 µM | remaining binding | 100% |
| O=C(O)c1ccc2c(c1)nc(NCCc1cccc(F)c1)c1ccncc12 | enzyme activity | inhibitor | radiometric | 1 µM | remaining activity | 4% |
| O=C(Nc1ccc(Oc2ccc(F)cc2)cc1)N1CCc2ncccc2[C@H]1c1ccc(F)cc1 | cell-free assay |  | competition with immobilised ligand | 1 µM | remaining binding | 79% |
| CCN(CC)CCNC(=O)c1c(C)[nH]c(/C=C2\C(=O)Nc3ccc(F)cc32)c1C | enzyme activity | inhibitor |  | 10 µM | inhibition | 89% |
| Clc1ccc(Nc2nnc(Cc3ccncc3)c3ccccc23)cc1 | cell-free assay |  |  | 0.5 µM | remaining signal | 101% |
| C[C@H](c1cccc(C#N)c1)n1cc(Cl)cc(C(N)=O)c1=N | cell-free assay |  | competition with immobilised ligand | 1 µM | remaining binding | 100% |
| O=C(O)c1ccc2c(c1)nc(NCc1ccccc1)c1ncncc12 | enzyme activity | inhibitor | radiometric | 1 µM | remaining activity | 39% |
| Cc1nc(N2CC[C@@H](O)C2)ncc1-c1cc(C(F)(F)F)cc2[nH]ncc12 | binding |  | competition with immobilised ligand | 1 µM | remaining binding | 74% |
| N#Cc1cccc(Nc2nc3cc(C(=O)O)ccc3c3cncnc23)c1 | enzyme activity | inhibitor | radiometric | 1 µM | remaining activity | 3% |
| COc1cc2ncnc(Nc3ccc(Oc4ccccc4)c(C)c3C)c2cc1OC | enzyme activity | inhibitor |  | 1 µM | inhibition | 1% |
| O=C(O)c1ccc2c(c1)nc(Nc1cccc(F)c1)c1ccncc12 | enzyme activity | inhibitor | radiometric | 1 µM | remaining activity | -1% |
| CN(c1ncccc1CNc1nc(Nc2ccc3c(c2)CC(=O)N3)ncc1C(F)(F)F)S(C)(=O)=O | enzyme activity | inhibitor |  | 1 µM | inhibition | 85.7% |
| COc1cccc(CCNc2nc3cc(C(=O)O)ccc3c3cncnc23)c1 | enzyme activity | inhibitor | radiometric | 1 µM | remaining activity | 22% |
| Cc1ccc(NC(=O)c2ccc(CN3CCN(C)CC3)cc2)cc1Nc1nc(-c2cccnc2)cs1 | cell-free assay |  |  | 0.5 µM | remaining signal | 90.8% |
| O=C(O)c1ccc2c(c1)nc(Nc1ccc(F)c(Cl)c1)c1ncncc12 | enzyme activity | inhibitor | radiometric | 1 µM | remaining activity | 2% |
| CN1CCN(c2cnc3c(C4CCN(C(=O)c5ccc(OC(F)(F)F)cc5N)CC4)ncnc3c2)CC1 | cell-free assay |  | competition with immobilised ligand | 1 µM | remaining binding | 100% |
| N#Cc1cccc(Nc2nc3cc(C(=O)O)ccc3c3cnccc23)c1 | enzyme activity | inhibitor | radiometric | 1 µM | remaining activity | -1% |
| CC/C(=N\NC(=O)NCc1cccc(O)c1)c1ccc(O)c(C)c1O | enzyme activity | inhibitor |  | 0.1 µM | inhibition | 2.1% |
